Laboratory results as given in ChEMBL document CHEMBL4321862, “Application of Bivalent Bioisostere Concept on Design and Discovery of Potent Opioid Receptor Modulators” (J Med Chem, 2019).
Activity calls are given as the source filed them.

Key:
Mus musculus [1] = experiment: Inhibition of opioid-withdrawal symptom in morphine-pelleted Swiss Webster mouse assessed as reduction in escape jumps at 8 mg/kg, sc observed after 20 mins; assay type: functional, organism-based
Summary of the method: (§1)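 Male Swiss Webster mice, n = 5, implanted with 75 mg morphine pellet at base of neck. After 72 h, 30 min habituation in observation chamber, then test compound s.c. Wet-dog shakes, escape jumps and paw tremors counted over 20 min.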

Mu-type opioid receptor [2] = target: T1, Mu-type opioid receptor (Mus musculus, UniProt P42866); experiment: Agonist activity at recombinant mouse mu opioid receptor expressed in CHO cell membrane assessed as [35]-GTPgammaS binding incubated for […] by scintillation counting method
Mus musculus [3] = experiment: Inhibition of morphine-induced antinociceptive activity in Swiss Webster mouse assessed as decrease in latency to tail withdrawal at 10 mg/kg, sc administered 5 mins before morphine stimulation observed for 20 mins by warm water tail withdrawal assay; assay type: functional, organism-based
Summary of the method: (§2)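 Male Swiss Webster mice, n ≥ 5, baseline latency 2–4 s. Test compound given s.c. 5 min before morphine 10 mg/kg. Tail immersion at 56 ± 0.1 °C 20 min after morphine, 10 s cutoff, %MPE per mouse.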

[4] = target: Kappa-type opioid receptor (Mus musculus, UniProt P33534); experiment: Displacement of [3H]-[…] from mouse kappa opioid receptor expressed in CHO cells incubated for […] by competitive radioligand binding assay; assay type: cell-based
Mus musculus [5] = experiment: Inhibition of opioid-withdrawal symptom in morphine-pelleted Swiss Webster mouse assessed as reduction in wet dog shakes at 1 mg/kg, sc observed after 20 mins; assay type: functional, organism-based; summary of the method: as §1
Mu-type opioid receptor [6] = target: T1, Mu-type opioid receptor; experiment: Displacement of [3H]-Naloxone from mouse mu opioid receptor expressed in CHO cells incubated for […] by competitive radioligand binding assay; assay type: cell-based
Mus musculus [7] = experiment: Inhibition of morphine-induced antinociceptive activity in subcutaneously dosed Swiss Webster mouse assessed as decrease in latency to tail withdrawal administered 5 mins before morphine stimulation observed for 20 mins by warm water tail withdrawal assay; assay type: functional; summary of the method: as §2
Mus musculus [8] = experiment: Inhibition of opioid-withdrawal symptom in morphine-pelleted Swiss Webster mouse assessed as reduction in wet dog shakes at 8 mg/kg, sc observed after 20 mins; assay type: functional, organism-based; summary of the method: as §1
Mu-type opioid receptor [9] = target: T1, Mu-type opioid receptor; experiment: (§3) Agonist activity at mouse mu opioid receptor expressed in CHO cells assessed as inhibition of forskolin-induced cAMP formation incubated for 8 min followed by forskolin stimulation by ELISA; assay type: functional, cell-based
[10] = Selectivity index, ratio of Ki for mouse kappa opioid receptor expressed in CHO cells to Ki for mouse mu opioid receptor expressed in CHO cells
Mus musculus [11] = experiment: Inhibition of opioid-withdrawal symptom in morphine-pelleted Swiss Webster mouse assessed as reduction in paw tremors at 1 mg/kg, sc observed after 20 mins; assay type: functional, organism-based; summary of the method: as §1
Mu-type opioid receptor [12] = target: T1, Mu-type opioid receptor; experiment: Antagonist activity at mouse mu opioid receptor expressed in CHO cells cotransfected with Galphaqi5 assessed as inhibition of DAMGO-induced increase in intracellular calcium concentration preincubated for 60 mins in Fluo4AM solution followed by compound addition and further incubated for 15 mins followed by DAMGO stimulation by Fluo4AM dye based assay; assay type: functional, cell-based
Summary of the method: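 Gαqi5-transfected mMOR-CHO cells loaded 60 min with Fluo-4 AM/probenecid. Triplicate per concentration, at least three repeats, mean ± SEM. Naltrexone as control. IC50 by non-linear regression.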

[13] = Selectivity index, ratio of Ki for human delta opioid receptor expressed in CHO cells to Ki for mouse mu opioid receptor expressed in CHO cells
[14] = target: Delta-type opioid receptor (Homo sapiens, UniProt P41143); experiment: Displacement of [3H]-[…] from human delta opioid receptor expressed in CHO cells incubated for […] by competitive radioligand binding assay; assay type: cell-based
Mus musculus [15] = experiment: Inhibition of opioid-withdrawal symptom in morphine-pelleted Swiss Webster mouse assessed as reduction in escape jumps at 1 mg/kg, sc observed after 20 mins; assay type: functional, organism-based; summary of the method: as §1
Mus musculus [16] = experiment: Inhibition of opioid-withdrawal symptom in morphine-pelleted Swiss Webster mouse assessed as reduction in paw tremors at 8 mg/kg, sc observed after 20 mins; assay type: functional, organism-based; summary of the method: as §1
Mus musculus [17] = experiment: Inhibition of opioid-withdrawal symptom in morphine-pelleted Swiss Webster mouse assessed as reduction in wet dog shakes at 50 mg/kg, sc observed after 20 mins; assay type: functional, organism-based; summary of the method: as §1
[18] = target: Mu-type opioid receptor (Mus musculus) (UniProt P42866); experiment: as §3; assay type: functional, cell-based
Summary of the method: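 mMOR-CHO cells grown to confluency, pre-incubated 30 min at 37°C with 1 mM IBMX, 200 μM Ro 20-1724, bovine serum albumin and 20 mM HEPES (pH 7.2-7.5). Ligand then added with 10 μM forskolin for 8 min at 37°C. Media removed, cells rinsed with PBS, cAMP measured by ELISA. DMEM/F12 used as solvent throughout.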

[19] = target: Mu-type opioid receptor (Mus musculus) (UniProt P42866); experiment: Agonist activity at mouse mu opioid receptor expressed in CHO cells cotransfected with Galphaqi5 assessed as intracellular calcium level preincubated for 60 mins in Fluo4AM solution followed by compound addition by Fluo4AM dye based assay; assay type: functional, cell-based
[20] = Toxicity in placebo-pelleted Swiss Webster mouse assessed as escape jumps at 20 mg/kg, sc observed after 20 mins; assay type: organism-based; details: in vivo
Summary of the method: (§4)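 Male Swiss Webster mice, n = 5, placebo-pelleted. Tested 72 h after implantation, following 30 min chamber habituation. Compound given s.c.; wet-dog shakes, escape jumps and paw tremors counted over 20 min.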

[21] = target: Mu-type opioid receptor (Mus musculus) (UniProt P42866); experiment: Agonist activity at recombinant mouse mu opioid receptor expressed in CHO cell membrane assessed as [35]-GTPgammaS binding incubated for […] by scintillation counting method relative to DAMGO
[22] = Toxicity in placebo-pelleted Swiss Webster mouse assessed as paw tremors at 20 mg/kg, sc observed after 20 mins; assay type: organism-based; details: in vivo; summary of the method: as §4
[23] = Toxicity in placebo-pelleted Swiss Webster mouse assessed as wet dog shakes at 20 mg/kg, sc observed after 20 mins; assay type: organism-based; details: in vivo; summary of the method: as §4
Mus musculus [24] = experiment: Inhibition of opioid-withdrawal symptom in morphine-pelleted Swiss Webster mouse assessed as reduction in paw tremors at 50 mg/kg, sc observed after 20 mins; assay type: functional, organism-based; summary of the method: as §1
Mus musculus [25] = experiment: Inhibition of opioid-withdrawal symptom in morphine-pelleted Swiss Webster mouse assessed as reduction in escape jumps at 50 mg/kg, sc observed after 20 mins; assay type: functional, organism-based; summary of the method: as §1
[26] = target: Delta-type opioid receptor (Mus musculus, UniProt P32300); experiment: Displacement of [3H]-diprenorphine from mouse delta opioid receptor expressed in CHO cells incubated for […] by competitive radioligand binding assay; assay type: cell-based

Structure (SMILES)	EC50 (Mu-type opioid receptor [2]) [nM]	inhibition (Mus musculus [3])	Ki [4] [nM]	inhibition (Mus musculus [5])	Ki (Mu-type opioid receptor [6]) [nM]	AD50 (Mus musculus [7]) [mg/kg]	Ratio Ki [10]	inhibition (Mus musculus [11])	IC50 (Mu-type opioid receptor [12]) [nM]	Ratio Ki [13]	Ki [14] [nM]	inhibition (Mus musculus [15])	Emax [18] [%]	Activity [19]	Emax [21] [%]	other results
Cl.O=C(N[C@H]1CC[C@@]2(O)[C@H]3Cc4ccc(O)c5c4[C@@]2(CCN3CC2CC2)[C@H]1O5)c1cccc2ccsc12	6.21	Active	2.65	Active	0.31	0.29	8.5	Active	566	26.9	8.35	Active				inhibition (Mus musculus [1]): Active; inhibition (Mus musculus [8]): Active; EC50 (Mu-type opioid receptor [9]; cho): Not Active; inhibition (Mus musculus [16]): Active
Cl.O=C(N[C@@H]1CC[C@@]2(O)[C@H]3Cc4ccc(O)c5c4[C@@]2(CCN3CC2CC2)[C@H]1O5)c1cccc2ccoc12		Active	0.81	Active		0.18		Active				Active	35.7	inactive	27.3	inhibition (Mus musculus [17]): Active; Activity [20]: Non-Toxic; Activity [22]: Non-Toxic; Activity [23]: Non-Toxic; inhibition (Mus musculus [24]): Active; inhibition (Mus musculus [25]): Active
Cl.O=C(N[C@H]1CC[C@@]2(O)[C@H]3Cc4ccc(O)c5c4[C@@]2(CCN3CC2CC2)[C@H]1O5)c1cccc2occc12	0.77	Active	4.98	Active	0.26	0.29	19.2	Active	50.7	65	16.9	Active	18.9	inactive	10	EC50 (Mu-type opioid receptor [9]; read-out: EC50): 80 nM
Cl.O=C(N[C@H]1CC[C@@]2(O)[C@H]3Cc4ccc(O)c5c4[C@@]2(CCN3CC2CC2)[C@H]1O5)c1cccc2cc[nH]c12						2.07									19.1	Ki [26]: 13.7 nM
